# Calls of active or inactive are those of the source. The rule behind the calls is not given here.
# How the values were obtained:
# A2780 [1] = test: Ratio of IC50 for human A2780 cells to IC50 for MMR-deficient human A2780/CP70 cells in presence of 10 uM MGMT inactivator Patrin2; type: functional
# DLD-1 = test: Cytotoxicity against human DLD1 cells after 5 days by MTT assay; type: functional, cell-based; details: for IC50: DLD-1, 120 h
# HT-29 = test: Cytotoxicity against human HT-29 cells after 5 days by MTT assay; type: functional, cell-based; details: for IC50: HT-29, 120 h
# Nucleic Acid [2] = test: Induction of Escherichia coli pBR322 DNA alkylation assessed as formation of covalent DNA adducts after 2 hrs by Taq polymerase DNA stop assay; type: nucleic-acid assay
# A2780/CP70 [3] = test: (§1) Cytotoxicity against MMR-deficient human A2780/CP70 cells after 5 days by MTT assay in presence of 10 uM MGMT inactivator Patrin2; type: functional, cell-based
# HCT-116 = test: Cytotoxicity against human HCT116 cells after 5 days by MTT assay; type: functional, cell-based; details: for IC50: HCT-116, 120 h
# [4] = Prodrug conversion in citrate-phosphate buffer at pH 8 assessed as pseudo-first-order rate constant; type: physicochemical
# Summary of the method: (§2)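 Hydrolysis in citrate-phosphate buffers at 37 °C, followed by UV absorbance at 330 nm (loss of imidazotetrazine). k′ is a pseudo-first-order rate constant (×10–5 s–1), mean ± SD of three independent determinations; t1/2 given in hours.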
# [5] = Prodrug conversion in citrate-phosphate buffer at pH 4 assessed as pseudo-first-order rate constant; type: physicochemical; summary of the method: as §2
# Nucleic Acid [6] = test: Binding affinity to Escherichia coli pBR322 DNA assessed as guanine-N7 alkylation on GC-rich region after 2 hrs by piperidine cleavage assay; type: nucleic-acid assay
# A2780 [7] = test: Cytotoxicity against human A2780 cells after 5 days by MTT assay; type: functional, cell-based
# [8] = Prodrug conversion in citrate-phosphate buffer at pH 7.4 assessed as half life of compound; type: physicochemical; summary of the method: as §2
# U-251 = test: Cytotoxicity against human U251 cells after 5 days by MTT assay; type: functional, cell-based; details: for IC50: U-251, 120 h
# A2780/CP70 [9] = test: Cytotoxicity against MMR-deficient human A2780/CP70 cells after 5 days by MTT assay; type: functional, cell-based
# [10] = Prodrug conversion in citrate-phosphate buffer at pH 4 assessed as half life of compound; type: physicochemical; summary of the method: as §2
# PANC-1 = test: Cytotoxicity against human PANC1 cells after 5 days by MTT assay; type: functional, cell-based; details: for IC50: PANC-1, 120 h
# [11] = Prodrug conversion in citrate-phosphate buffer at pH 8 assessed as half life of compound; type: physicochemical; summary of the method: as §2
# A549 = test: Cytotoxicity against human A549 cells after 5 days by MTT assay; type: functional, cell-based; details: for IC50: A549, 120 h
# A2780 [12] = test: Cytotoxicity against human A2780 cells after 5 days by MTT assay in presence of 10 uM MGMT inactivator Patrin2; type: functional, cell-based
# [13] = Prodrug conversion in citrate-phosphate buffer at pH 7.4 assessed as pseudo-first-order rate constant; type: physicochemical; summary of the method: as §2
# [14] = as §1; type: functional, cell-based; details: A2780/CP70, 120 h
SMILES,Ratio IC50 (A2780 [1]),Activity (DLD-1),Activity (HT-29),Activity (Nucleic Acid [2]),Activity (A2780/CP70 [3]),Activity (HCT-116),Drug metabolism [4] [×10⁻⁵ /s],Drug metabolism [5] [×10⁻⁵ /s],Activity (Nucleic Acid [6]),Activity (A2780 [7]),t1/2 [8] [h],Activity (U-251),Activity (A2780/CP70 [9]),t1/2 [10] [h],Activity (PANC-1),t1/2 [11] [h],Activity (A549),Activity (A2780 [12]),Drug metabolism [13] [×10⁻⁵ /s],IC50 (DLD-1) [nM],other results
Cc1ccc(N(C)CCn2nnc3c(C(N)=O)ncn3c2=O)cc1,2.8,Active,Active,Active,Active,Active,49.5,0.5,Active,Active,1.27,Active,Active,41.5,Active,0.39,Active,Active,15.2,–,–
Cn1nnc2c(C(N)=O)ncn2c1=O [TEMOZOLOMIDE],>27,–,–,–,–,–,46.2,0.1,–,Active,1.38,–,Active,253,–,0.42,–,–,14,> 250000,"IC50 (HT-29): > 250000 nM; IC50 [14]: > 250000 nM; IC50 (HCT-116): > 250000 nM; IC50 (U-251): > 250000 nM; IC50 (PANC-1): > 250000 nM; IC50 (A549): > 250000 nM; IC50 (A2780 [12]; A2780, 120 h): > 250000 nM"
N[C@@H](Cc1ccc(N(CCCl)CCCl)cc1)C(=O)O [MELPHALAN],–,–,–,Active,Active,–,–,–,Active,Active,–,–,Active,–,–,–,–,Active,–,3000,IC50 (HT-29): 3000 nM; IC50 (HCT-116): 3000 nM; IC50 (U-251): 3000 nM; IC50 (PANC-1): 3000 nM; IC50 (A549): 3000 nM
NC(=O)c1ncn2c(=O)n(CCCl)nnc12,–,–,–,–,Active,–,–,–,–,Active,–,–,Active,–,–,–,–,Active,–,–,–
Cc1ccc(N(CCn2nnc3c(C(N)=O)ncn3c2=O)CCn2nnc3c(C(N)=O)ncn3c2=O)cc1,5.8,Active,Active,Active,Active,Active,45.1,0.4,Active,Active,1.33,Active,Active,48.5,Active,0.43,Active,Active,14.4,–,–

# Reference: ChEMBL document CHEMBL2203013, “Strategy for Imidazotetrazine Prodrugs with Anticancer Activity Independent of MGMT and MMR” (ACS Med Chem Lett, 2012)
